Converted amounts (≈) assume the structure as drawn.
What was measured:
[1] = type: in vivo, athymic nude rats; settings: for route of clearance: images through 24 h
aqueous solubility = type: physicochemical; settings: water
xenograft Panc-1 tumors = experiment: mouse model of xenograft Panc-1 tumors; type: in vivo, athymic nude mice; settings: 5 μg intraperitoneal daily for 3 weeks
Summary of the method: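 Five-week-old male athymic nude mice received 1 × 10^6 Panc-1 cells in each flank. Once tumors reached about 500 mm3, the test compound was given intraperitoneally at 5 μg/injection daily for 3 weeks. Tumors were measured weekly by caliper, with volume = length × width × depth × 0.5236. Tumors were excised and weighed at sacrifice. n = 4 per group versus untreated control, significance at p < 0.05.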

[2] = tested on: pancreatic cancer cells Panc-1; experiment: cell proliferation by hexosaminidase assay; type: cell-based; settings: Panc-1 cells, 1 and 10 μM, 24–72 h
Summary of the method: (§1)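 Cells seeded at 5×10^3/well, attached overnight, then exposed to the test compound for 24, 48 and 72 h. The compound was given from DMSO at 0.1% final DMSO in medium with 5% FBS, with DMSO-only controls. H441 were maintained in McCoy's 5A with 5% FBS. Panc-1 and MiaPaCa-2 were maintained in RPMI 1640 with 10% FBS. Readout was hexosaminidase: 7.5 mM p-nitrophenyl substrate solution (citrate, pH 5), 37°C 30 min, glycine/EDTA stop (pH 10.4), A405.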

[3] = tested on: pancreatic cancer cells MiaPaCa-2; experiment: cell proliferation by hexosaminidase assay; type: cell-based; settings: MiaPaCa-2 cells, 1 and 10 μM, 24–72 h
Summary of the method: as §1

[4] = tested on: lung adenocarcinoma H441 cells; experiment: cell proliferation by hexosaminidase assay; type: cell-based, Human; settings: 1 and 10 μM, 24–72 h
Summary of the method: as §1

[5] = Tc-99m-labeled EFAH, intravenous, rats, 24 h

Row | Compound | accumulation of radiolabeled compound in tumor tissue ([1]; intravenous, rats with H441 xenograft, 24 h) | route of clearance ([1]; intravenous, rats) | free Tc-99m radioactivity in rat urine by HPLC ([1]; urine collected after 30 min of injection) | solubility (aqueous solubility) [µg/mL] | excised tumor weight (xenograft Panc-1 tumors; at necropsy, control about 2.5 g) [g] | mean tumor volume reduction (xenograft Panc-1 tumors; versus control) [%] | tumor weight decrease (xenograft Panc-1 tumors; versus control) [%] | injected dose accumulated in intestine [1, 5] [%] | injected dose accumulated in liver [1, 5] | anti-proliferative activity compared with EF24 [2] | anti-proliferative activity compared with EF24 [3] | anti-proliferative activity compared with EF24 [4]
1 | Tc-99m-labeled N-{2-[3,5-Bis-(2-fluorobenzylidene)-4-oxo-piperidin-1-yl]-ethyl}-6-hydrazinonicotinamide [Tc-99m-EFAH] | measurable, but little | clearance depended on hepatobiliary route | no free Tc-99m radioactivity was found |  |  |  |  |  |  |  |  | 
2 | O=C1C(=Cc2ccccc2F)CNCC1=Cc1ccccc1F [EF24, 3,5-Bis-(2-fluorobenzylidene)-4-piperidone, reference compound] |  |  |  | 1200 (≈ 3.85 mM) |  |  |  |  |  |  |  | 
3 | NNc1ccc(C(=O)NCCN2CC(=Cc3ccccc3F)C(=O)C(=Cc3ccccc3F)C2)cn1 [EFAH, N-{2-[3,5-Bis-(2-fluorobenzylidene)-4-oxo-piperidin-1-yl]-ethyl}-6-hydrazinonicotinamide] |  | mostly eliminated by hepatobiliary route |  | 3500 (≈ 7.15 mM) | 0.45 | 79 | 82 | ~14.3 | Approximately 23.7% | as effective as EF24 | as effective as EF24 | as effective as EF24
